Test results taken from article PMC5990500 (Neurology and Therapy, 2017).
Read-outs that look alike come from different tables or passages of the source.

Columns and labels:
[1] = system: patients with mild-to-moderate probable Alzheimer's disease; conditions: cited from earlier work
rat hippocampal slices = conditions: application to rat hippocampal slices; cited from earlier work
memory performance = conditions: cited from earlier work
healthy male volunteers = conditions: cited from earlier work
[2] = assay type: in vivo, human
How it was run: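 Randomized, double-blind, placebo-controlled study in DSM-IV schizophrenia patients (18–55 y, clinically stable, on one antipsychotic). Plasma AUC0−∞, Cmax and tmax taken on day 1, and AUCtau,ss, Cmax,ss and tmax,ss at steady state (day 14). Dose proportionality was fitted by log-log linear regression.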

cGMP [3] = conditions: healthy male volunteers, single oral dose; cited from earlier work
cGMP [4] = conditions: cited from earlier work
[5] = system: patients with mild-to-moderate schizophrenia; test: Safety and tolerability; assay type: in vivo, human
How it was run: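 Patients were randomized 1:1:1:1 to oral test compound (25, 50 or 100 mg) or placebo once daily for 14 days, double-blind. Assessments were AEs, vital signs, 12-lead ECG, clinical laboratory tests, physical examination, CGI-I, PANSS, C-SSRS, Snellen visual acuity and Ishihara colour vision. End-of-treatment visit came 7–14 days after the last dose. All dosed patients were included, and results were summarized descriptively.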

[6] = healthy male volunteers, single oral dose; cited from earlier work
[7] = phase II placebo-controlled study
[8] = steady state vs single dose, 25 to 100 mg

C[C@@H]1CN(Cc2ncccn2)C[C@H]1c1nc2c(cnn2C2CCOCC2)c(=O)[nH]1 [PF-04447943]
efficacy vs placebo in cognition, behavior, clinician-rated global change ([1]; 12-week treatment): not more effective than placebo
estimated median exposure relative to the IC50 [1, 7]: remained above the IC50 for the entire dosing duration
maximal concentrations relative to the IC50 [1, 7]: approximately five times the IC50

O=c1[nH]c(Cc2ccccn2)nc2c1cnn2C1CCOCC1 [BI 409306]
effect on long-term potentiation (LTP) (rat hippocampal slices): significant enhancement of long-term potentiation
memory performance (memory performance): improved memory performance
frequency of eye disorders (healthy male volunteers; healthy male Chinese and Japanese subjects receiving BI 409306): 29.8%
time to resolution of visual AEs / eye disorders (healthy male volunteers; healthy male volunteers): 1 to 2 h
dose proportionality of exposure ([2]; 25- to 100-mg dose range): dose-proportional from 50 to 100 mg
gCV% of exposure (inter-individual variability) ([2]; CYP2C19 µM predicted phenotype): 154%
gCV% of exposure (inter-individual variability) ([2]; CYP2C19 EM predicted phenotype): 152%
gCV% of exposure (inter-individual variability) ([2]; CYP2C19 IM predicted phenotype): 48.4%
exposure by CYP2C19 predicted phenotype ([2]; IM, EM, UM patients): highest in patients with the CYP2C19 IM predicted phenotype, followed by EM and UM patients
half-life ([2]; human, plasma, oral): 1.1 to 1.85 h
gCV of AUC0−∞ (inter-individual variability), range over dose groups ([2]; single dose): 98.4% to 108%
gCV of C max (inter-individual variability), range over dose groups ([2]; single dose): 73.3% to 106%
time to reach C max ([2]; single dose, across 25, 50, 100 mg): 30 to 45 min
gCV of AUCtau,ss (inter-individual variability), range over dose groups ([2]; steady state): 86.8% to 112%
gCV of C max,ss (inter-individual variability), range over dose groups ([2]; steady state): 74.4% to 90.9%
accumulation ratio AUC, range over dose groups [2, 8]: 0.758–1.13
accumulation ratio C max, range over dose groups [2, 8]: 0.768–1.40
cGMP in the CSF (cGMP [3]): dose- and concentration-dependent increase
cGMP in rat cerebrospinal fluid (CSF) and prefrontal cortex (cGMP [4]): dose-dependent increase
mean change from baseline in total PANSS score ([5]; 25 mg qd, day 7): −0.1
mean change from baseline in total PANSS score ([5]; 25 mg qd, day 13): 2.3
mild suicidal ideation after treatment initiation (C-SSRS score = 1), patients ([5]; 50 mg qd): one patient
mean change from baseline in total PANSS score ([5]; 50 mg qd, day 7): −0.2
mean change from baseline in total PANSS score ([5]; 50 mg qd, day 13): 0.0
mean change from baseline in total PANSS score ([5]; 100 mg qd, day 7): −1.4
mean change from baseline in total PANSS score ([5]; 100 mg qd, day 13): −3.6
effect on mean pupil diameter relative to placebo ([5]; 25, 50, 100 mg qd): negligible effect
CGI-I, overall disease status ([5]; 25, 50, 100 mg qd 14 days): no change or minimal improvement
changes in laboratory parameters, vital signs, or ECGs ([5]; 25, 50, 100 mg qd 14 days): No clinically relevant or dose-related changes
deaths, serious AEs, discontinuation due to AEs ([5]; 25, 50, 100 mg qd 14 days): no deaths, serious AEs or discontinuation due to AEs
intensity of AEs ([5]; 25, 50, 100 mg qd 14 days): mild
tolerability ([5]; 25, 50, 100 mg qd 14 days): well tolerated
color discrimination (Ishihara plates) ([5]; all treatment groups): normal at maximum time points in all the patients
maximum concentration in CSF as % of the maximum plasma concentration [6]: 28.31%
